ChEMBL document CHEMBL4627246, “Pyroglutamide-Based P2X7 Receptor Antagonists Targeting Inflammatory Bowel Disease” (J Med Chem, 2020)
The source made the active and inactive calls. The rule behind the calls is not given here.

Key:
[1] = Metabolic stability in human hepatocytes; assay type: ADME, cell-based, Hepatocyte
[2] = molecular target: T1, P2X purinoceptor 7 (Homo sapiens) (UniProt Q99572); assay: Antagonist activity at P2X7R in human THP1 cells assessed as inhibition of LPS and BzATP-induced IL-1beta expression by measuring increase in proIL-1beta expression in cell supernatant extract at 10^-6 mol/L pretreated with compound followed by LPS/BzATP addition and measured after 6 hrs by Western blot analysis; assay type: cell-based; settings: THP-1
T1 sequence (whole entry): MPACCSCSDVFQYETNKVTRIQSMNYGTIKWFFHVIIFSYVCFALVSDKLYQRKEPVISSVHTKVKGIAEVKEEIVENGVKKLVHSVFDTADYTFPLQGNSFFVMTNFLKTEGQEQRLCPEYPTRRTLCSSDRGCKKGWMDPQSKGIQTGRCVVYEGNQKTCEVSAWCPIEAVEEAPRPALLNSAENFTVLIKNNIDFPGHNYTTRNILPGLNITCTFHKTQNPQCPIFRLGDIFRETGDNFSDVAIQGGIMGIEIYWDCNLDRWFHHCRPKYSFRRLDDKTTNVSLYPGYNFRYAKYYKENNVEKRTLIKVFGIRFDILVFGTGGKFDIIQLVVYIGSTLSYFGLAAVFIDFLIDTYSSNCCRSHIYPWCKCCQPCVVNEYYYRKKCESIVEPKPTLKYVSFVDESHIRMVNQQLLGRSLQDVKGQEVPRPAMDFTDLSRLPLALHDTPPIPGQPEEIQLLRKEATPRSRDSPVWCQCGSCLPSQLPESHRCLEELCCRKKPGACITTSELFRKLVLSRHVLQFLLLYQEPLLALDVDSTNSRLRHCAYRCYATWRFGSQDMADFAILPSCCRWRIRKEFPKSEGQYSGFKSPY

[3] = molecular target: T1, P2X purinoceptor 7 (Homo sapiens); assay: Antagonist activity at P2X7R in human THP1 cells assessed as inhibition of LPS and BzATP-induced ROS production at 10^-5 mol/L pretreated with compound followed by LPS/BzATP addition and measured up to 5 hrs by kinetic chemiluminescence based fluorometric analysis; assay type: cell-based; settings: THP-1
Outline: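 PMA-differentiated THP-1 macrophages (10^5 cells) in RPMI 1640 + 10% FBS pretreated with antagonist at 10^-5 mol/L, then LPS 10 μmol/L plus BzATP 70 μmol/L at 37 °C, 5% CO2; horseradish peroxidase (50 μg/mL) and luminol (50 μM) mixture added, chemiluminescence read on a fluorometer; cell-free H2O2 serves as positive control.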

[4] = molecular target: T1, P2X purinoceptor 7 (Homo sapiens); assay: Antagonist activity at P2X7 receptor in human THP-1 cells assessed as inhibition of LPS and BzATP-induced IL-1beta production at 10^-6 mol/L pretreated with compound followed by LPS/BzATP addition and measured after 2 to 6 hrs by ELISA; assay type: cell-based; settings: TDE = time-dependent effect
Outline: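 PMA (100nM)-differentiated THP-1 macrophages (RPMI 1640, 10% FCS), 10^6 cells, pretreated with antagonist at […], then challenged with LPS 10 μmol/L and BzATP 70 μmol/L at 37 °C, 5% CO2; IL1β measured by ELISA, including the 6 h point; mean ± SD, P<0.05 significant.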

[5] = molecular target: T2, P2X purinoceptor 1 (Homo sapiens) (UniProt P51575); assay: Antagonist activity at P2X1 receptor in human platelet assessed as inhibition of thrombin-induced platelet aggregation at 10 '-5 to 10^-6 mol/L pretreated with compound and LPS/BzATP for 10 mins followed by thrombin addition and measured for 8 mins by aggregometry analysis; assay type: cell-based
T2 sequence (whole entry): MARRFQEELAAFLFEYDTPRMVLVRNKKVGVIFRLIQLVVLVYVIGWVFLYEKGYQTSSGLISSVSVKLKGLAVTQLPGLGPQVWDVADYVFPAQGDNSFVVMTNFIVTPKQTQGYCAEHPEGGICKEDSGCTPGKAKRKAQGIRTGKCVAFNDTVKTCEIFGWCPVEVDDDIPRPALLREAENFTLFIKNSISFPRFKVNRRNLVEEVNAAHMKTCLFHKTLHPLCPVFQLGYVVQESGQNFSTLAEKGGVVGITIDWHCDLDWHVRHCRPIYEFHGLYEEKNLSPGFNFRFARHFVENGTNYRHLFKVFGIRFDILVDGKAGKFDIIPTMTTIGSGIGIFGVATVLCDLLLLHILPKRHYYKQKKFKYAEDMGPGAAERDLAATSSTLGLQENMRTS

[6] = Metabolic stability in human liver microsomes assessed as half life at 0.2 mg/ml incubated for 60 mins by UPLC/MS-MS analysis; assay type: ADME, Microsome
[7] = molecular target: T1, P2X purinoceptor 7 (Homo sapiens); assay: Antagonist activity at P2X7 receptor in human THP-1 cells assessed as inhibition of LPS and BzATP-induced IL-1beta production at 10^-5 mol/L pretreated with compound followed by LPS/BzATP addition and measured after 2 to 6 hrs by ELISA; assay type: cell-based
Outline: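 THP-1 monocytes grown in RPMI 1640 + 10% FCS, differentiated to macrophages with PMA (100nM); 10^6 cells pretreated with antagonist at 10^-5 mol/L, then exposed to LPS 10 μmol/L plus BzATP 70 μmol/L at 37 °C, 5% CO2; IL1β quantified by ELISA in samples at 2, 4 and 6 h; mean ± SD, significance P<0.05.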

[8] = molecular target: T1, P2X purinoceptor 7 (Homo sapiens); assay: Antagonist activity at P2X7R in human THP1 cells assessed as inhibition of LPS and BzATP-induced mature form of IL-1beta expression in whole cell extract at 10^-6 mol/L pretreated with compound followed by LPS/BzATP addition and measured after 2 to 6 hrs by Western blot analysis; assay type: cell-based; settings: THP-1
[9] = Metabolic stability in human liver microsomes assessed as intrinsic clearance at 0.2 mg/ml incubated for 60 mins by UPLC/MS-MS analysis; assay type: ADME, Microsome; settings: read-out: CLH
[10] = molecular target: T1, P2X purinoceptor 7 (Homo sapiens); assay: Inhibition of human P2X7 expressed in human HEK293 cells assessed as reduction in BzATP-stimulated TO-PRO-3 incorporation at 10 uM preincubated with compound and TO-PRO-3 for 15 mins prior to BzATP addition and measured after 1 hr by Fluo-3AM dye based flow cytometry relative to control; assay type: cell-based
Outline: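 HEK-293 cells overexpressing human P2RX7 loaded with Fluo-3 AM, then incubated with TO-PRO-3 (large pore uptake) and propidium iodide (viability) plus compound (10⁻⁵ M single point) for 15 min before BzATP 100 µM. After 1 h, flow cytometry; percentage of Fluo-3/TO-PRO-3 double-positive cells calculated. Mean of n ≥ 2 with positive control.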

[11] = Drug metabolism in mouse measured after 40 mins; assay type: ADME; settings: read-out: Drug metabolism
[12] = Solubility of compound in saline at 1mg/ml; assay type: physicochemical; settings: buffer
P2X purinoceptor 7 = molecular target: T3, P2X purinoceptor 7 (Homo sapiens, UniProt Q99572); assay: Displacement of [3H]-A804598 from human P2X7 expressed in human HEK293 cell membrane incubated for 1 hr by microplate scintillation counting method; assay type: cell membranes
T3 sequence (Q99572 whole entry): T1 sequence (whole entry)

[13] = molecular target: T1, P2X purinoceptor 7 (Homo sapiens); assay: Antagonist activity at P2X7R in human THP1 cells assessed as inhibition of LPS and BzATP-induced mature form of IL-1beta expression in cells supernatant at 10^-6 mol/L pretreated with compound followed by LPS/BzATP addition and measured after 2 to 6 hrs by Western blot analysis; assay type: cell-based; settings: THP-1
HEK293 = assay: Cytotoxicity against human HEK293 cells assessed as reduction in cell viability at 10^-5 mol/L incubated for 72 hrs; assay type: cell-based; settings: hek293, 72 h, 10 µM
Outline: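 Wild-type and P2RX7-transfected HEK293 cells exposed to compound for 72 hours; viability compared against untreated control.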

Mus musculus [14] = assay: Antiinflammatory activity against DSS-induced colitis C57BL/6J mouse model assessed as areas of normal colonic mucosa with straight and larger crypts on muscularis mucosa at 2.5 mg/kg, ip administered daily and measured after day 14 by hematoxylin and eosin staining based microscopic analysis; assay type: functional, organism-based
Outline: (§1)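 DSS colitis in WT mice: 3.8% DSS in drinking water days 1–5, then tap water for 10 days; compound 2.5 mg/kg given i.p. daily in 10% DMSO/PBS; cohorts of 10 mice per group, placebo as comparator; weight loss and clinical disease score tracked; colon sections at day 14 stained with H&E and histologically scored; data as mean ± SEM.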

[15] = molecular target: T1, P2X purinoceptor 7 (Homo sapiens); assay: Antagonist activity at P2X7R in human THP1 cells assessed as inhibition of LPS and BzATP-induced cell death at 10^-6 mol/L pretreated with compound followed by LPS/BzATP addition and measured after 4 hrs by sytox green dye based flow cytometry; settings: THP-1
[16] = molecular target: T1, P2X purinoceptor 7 (Homo sapiens); assay: Antagonist activity at P2X7R in human THP1 cells assessed as inhibition of LPS and BzATP-induced ROS production at 10^-6mol/L pretreated with compound followed by LPS/BzATP addition and measured after 4 hrs by kinetic chemiluminescence based fluorometric analysis; assay type: cell-based; settings: THP-1
Outline: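 Differentiated THP-1 macrophages (10^5 cells, RPMI 1640 + 10% FBS) pretreated with antagonist at 10^-6 mol/L before LPS (10 μmol/L) and BzATP (70 μmol/L), 37 °C, 5% CO2; ROS detected as luminol (50 μM)/horseradish peroxidase (50 μg/mL) chemiluminescence on a fluorometer; H2O2 without cells as positive control.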

Mus musculus [17] = assay: Antiinflammatory activity against DSS-induced colitis C57BL/6J mouse model assessed as decrease in inflammation level in colon at 2.5 mg/kg, ip administered daily and measured after day 14 by hematoxylin and eosin staining based microscopic analysis; assay type: functional; settings: 336 h; outline: as §1
[18] = molecular target: T1, P2X purinoceptor 7 (Homo sapiens); assay: Antagonist activity at P2X7R in human THP1 cells assessed as inhibition of LPS and BzATP-induced cell death at 10^-6 mol/L pretreated with compound followed by LPS/BzATP addition and measured after 6 hrs by sytox green dye based flow cytometry; settings: THP-1

| Stability [1] | inhibition [3] | inhibition [4] | Activity [5] | half-life [6] [min] | inhibition [7] | microsomal CLint [9] [µL/min/mg] | inhibition [10] [%] | metabolised at 40 min [11] [%] | solubility [12] | IC50 (P2X purinoceptor 7) [µM] | Ki (P2X purinoceptor 7) [µM] | SMILES | Activity (HEK293) | other results |
| --- | --- | --- | --- | --- | --- | --- | --- | --- | --- | --- | --- | --- | --- | --- |
| Unstable | Active | Tde | inactive | 3.8 | Active | 530 | 100 | 99.7 | Insoluble | 0.218 | 0.044 | O=C(NCc1cccc(C(F)(F)F)c1Cl)[C@@H]1CCC(=O)N1c1cccs1 | Non-Toxic | inhibition [2]: Active; inhibition [8]: Active; inhibition [13]: Active |
| Unstable | Active | Tde | inactive | 2.9 | Active | 630 | 85 | 99.9 | Insoluble | 0.422 | 0.086 | O=C(NCc1ccc(Cl)cc1Cl)[C@@H]1CCC(=O)N1c1ccoc1 | Non-Toxic | – |
| Stable | Active | Tde | – | 619 | Active | 3.6 | 100 | 5.1 | – | 0.862 | 0.176 | CN1C(=O)CC[C@H]1C(=O)NCc1ccc(Cl)cc1Cl | – | Activity (Mus musculus [14]): Active; inhibition [15]: Active; inhibition [16]: Active; inhibition in vivo at 2.5 mg/kg (Mus musculus [17]): 42 to 50%; inhibition [18]: inactive |
| Unstable | Active | Tde | inactive | 5.2 | Active | 411 | 94 | 99.2 | Insoluble | 0.575 | 0.118 | O=C(NCc1ccc(Cl)cc1Cl)[C@@H]1CCC(=O)N1c1ccco1 | Non-Toxic | – |
